# Test results from ChEMBL document CHEMBL1240425, “Design and synthesis of chloroquine analogs with anti-breast cancer property” (Eur J Med Chem, 2010).
# What was measured:
# MDA-MB-231 [1] = test: Antiproliferative activity against human p53, pRB mutant and estrogen receptor deficient MDA-MB-231 cells after 48 hrs by SRB assay; type: functional; conditions: MDA-MB-231, 48 h
# Summary of the method: (§1)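 Cells (5000–10,000/well) preincubated 24 h at 37 °C, 5% CO2; MCF10A kept in mammary epithelial basal medium with MEGM supplements. Seven concentrations from 2–10-fold serial dilutions, with ≤0.1% DMSO vehicle control, were given for 48 h. Cells were TCA-fixed (10% final), then stained with 0.4% SRB. Dye was solubilized in 10 mM Tris base and read at 515–564 nm. GI50 came from variable-slope sigmoidal fits, triplicates, ≥2 experiments.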
# MCF7 [2] = test: Antiproliferative activity against human p53+/- MCF7 cells after 48 hrs by SRB assay; type: functional; conditions: MCF7, 48 h; summary of the method: as §1
# [3] = Antiproliferative activity against human MCF10A cells after 48 hrs by SRB assay; type: cell-based, MCF-10A; summary of the method: as §1
# MDA-MB-231 [4] = test: Ratio of compound GI50 to cisplatin GI50 for human p53, pRB mutant and estrogen receptor deficient MDA-MB-231 cells after 48 hrs by SRB assay; type: functional
# MCF7 [5] = test: Ratio of compound GI50 to cisplatin GI50 for human p53+/- MCF7 cells after 48 hrs by SRB assay; type: functional
# MDA-MB-231 [6] = test: Ratio of GI50 for human MCF10A cells to GI50 for human p53, pRB mutant and estrogen receptor deficient MDA-MB-231 cells
# MCF7 [7] = test: Ratio of GI50 for human MCF10A cells to GI50 for human p53+/- MCF7 cells
GI50 (MDA-MB-231 [1]) [µM],GI50 (MCF7 [2]) [µM],Compound,GI50 at 48 h [3] [µM],RatioGI50 (MDA-MB-231 [4]),RatioGI50 (MCF7 [5]),RatioGI50 (MDA-MB-231 [6]),RatioGI50 (MCF7 [7])
29.8,21.4,Clc1ccc2c(NCCCN3CCCC3)ccnc2c1,45.8,,,,
40.2,17.2,Clc1ccc2c(NCCCN3CCOCC3)ccnc2c1,86.5,,,,
19.1,17.1,CN1CCN(CCCNc2ccnc3cc(Cl)ccc23)CC1,16.7,,,,
15.9,12.8,Clc1ccc2c(NCCCN3CCN(c4ccccc4)CC3)ccnc2c1,12.6,,,,
7.52,5.42,Clc1ccc2c(NCCCN3CCN(c4ccnc5cc(Cl)ccc45)CC3)ccnc2c1,8.72,,,,
6.33,4.99,FC(F)(F)c1ccc2c(N3CCN(CCCNc4ccnc5cc(Cl)ccc45)CC3)ccnc2c1,12.9,3.7,5.16,2.03,2.58
47.6,23.5,O=C1C(=O)N(CCCNc2ccnc3cc(Cl)ccc23)c2ccccc21,35.9,,,,
55.6,46.7,O=C1C(=O)N(CCCNc2ccnc3cc(Cl)ccc23)c2cccc(Cl)c21,84.8,,,,
16.8,6.57,O=C1C(=O)N(CCCNc2ccnc3cc(Cl)ccc23)c2cccc(Br)c21,20.8,,,,
15.8,7.36,O=C1C(=O)N(CCCNc2ccnc3cc(Cl)ccc23)c2cc(Cl)ccc21,6.88,,,,
35,16.6,O=C1C(=O)N(CCCNc2ccnc3cc(Cl)ccc23)c2cc(Br)ccc21,19.9,,,,
70.4,36.8,FC(F)(F)c1ccc2c(NCCCN3CCCC3)ccnc2c1,58.6,,,,
38.6,32.6,FC(F)(F)c1ccc2c(NCCCN3CCCCC3)ccnc2c1,48.8,,,,
79.8,38.8,FC(F)(F)c1ccc2c(NCCCN3CCOCC3)ccnc2c1,26.5,,,,
43.3,30.8,CN1CCN(CCCNc2ccnc3cc(C(F)(F)F)ccc23)CC1,51.7,,,,
9.9,8.75,FC(F)(F)c1ccc2c(NCCCN3CCN(c4ccccc4)CC3)ccnc2c1,19.8,,,,
4.31,4.6,FC(F)(F)c1ccc2c(NCCCN3CCN(c4ccnc5cc(Cl)ccc45)CC3)ccnc2c1,8.84,,,2.05,1.92
25.7,17.2,FC(F)(F)c1ccc2c(NCCCN3CCN(c4ccnc5cc(C(F)(F)F)ccc45)CC3)ccnc2c1,30,,,,
54.1,45.3,O=C1C(=O)N(CCCNc2ccnc3cc(C(F)(F)F)ccc23)c2ccccc21,46.8,,,,
50.2,18.8,O=C1C(=O)N(CCCNc2ccnc3cc(C(F)(F)F)ccc23)c2cccc(Cl)c21,20.2,,,,
49.4,34.4,O=C1C(=O)N(CCCNc2ccnc3cc(C(F)(F)F)ccc23)c2cccc(Br)c21,33.7,,,,
17.4,14.3,O=C1C(=O)N(CCCNc2ccnc3cc(C(F)(F)F)ccc23)c2cc(Cl)ccc21,25.2,,,,
18.9,7.98,O=C1C(=O)N(CCCNc2ccnc3cc(C(F)(F)F)ccc23)c2cc(Br)ccc21,14.6,,,,
27.8,17.9,CCN(CC)CCCNc1ccnc2cc(Cl)ccc12,65.3,,,,
38,17.7,Clc1ccc2c(NCCCN3CCCCC3)ccnc2c1,47.8,,,,
57.1,20.6,CCN(CC)CCCNc1ccnc2cc(C(F)(F)F)ccc12,45.8,,,,
,,CCN(CC)CCCC(C)Nc1ccnc2cc(Cl)ccc12 (stereo not given) [CHLOROQUINE],81.3,,,,
